Data: ChEMBL document CHEMBL1144220, “Screening helix-threading peptides for RNA binding using a thiazole orange displacement assay” (Bioorg Med Chem, 2008)
Square brackets hold non-standard residues; d marks the D form. Peptide text beside a SMILES is read from it. * marks the point of attachment. X1 = C=CCc1ccc(-c2cc(Nc3ccc(CN)cc3)c3cccc(C(=O)*)c3n2)cc1; X2 = C=CCc1ccc(-c2cc(Nc3ccccc3)c3cccc(C(=O)*)c3n2)cc1; AllylGly = C=CC[C@H](N)C(=O)O; Dap = NC[C@H](N)C(=O)O

Experiments:
[1] = Displacement of thiazole orange from RNA A by fluorescent intercalator displacement assay
In short: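 Pre-formed complex of RNA A (100 nM) with thiazole orange (50 nM), in 50 mM Bis-Tris·HCl pH 7.0, 100 mM NaCl, 10 mM MgCl2, 15 min. Added to a peptide titration and held ~15 min at 25 °C. Fluorescence read at ex 485 / em 535 nm, minus dye-only background. […] Three independent runs, mean ± SD.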

RNA A (synthetic) = assay: Binding affinity to RNA A by quantitative ribonuclease V1 footprinting assay

Row | Compound | Kd [1] | Binding affinity (RNA A (synthetic)) | Activity [1]
1 | N=C(N)NCCC[C@@H]1NC(=O)c2cccc3c(Nc4ccccc4)cc(nc23)-c2ccc(cc2)C/C=C/C[C@@H](C(N)=O)NC1=O | 3.6 µM | – | –
2 | CC(C)C[C@@H]1NC(=O)[C@H](CCCNC(=N)N)NC(=O)c2cccc3c(Nc4ccccc4)cc(nc23)-c2ccc(cc2)C/C=C/C[C@@H](C(N)=O)NC(=O)[C@H](CC(N)=O)NC1=O | 6.2 µM | – | –
3 | NC[C@H]1O[C@H](O[C@H]2[C@H](O)[C@@H](O[C@H]3O[C@H](CO)[C@@H](O)[C@H](N)[C@H]3O)[C@H](N)C[C@@H]2N)[C@H](O)[C@@H](O)[C@@H]1O [KANAMYCIN] | > 100 µM | – | –
4 | C=CCc1ccc(-c2cc(Nc3ccc(CN)cc3)c3cccc(C(=O)N[C@@H](CN)C(=O)N[C@@H](CCCCN)C(=O)NCC(=O)N[C@@H](CC=C)C(N)=O)c3n2)cc1 (X1-[Dap]KG[AllylGly]-NH2) | 0.71 µM | 0.33 µM | –
5 | NCCCC[C@H]1NC(=O)[C@H](Cc2ccccc2)NC(=O)[C@H](CN)NC(=O)c2cccc3c(Nc4ccc(CN)cc4)cc(nc23)-c2ccc(cc2)C/C=C/C[C@@H](C(N)=O)NC1=O | 2.7 µM | 2.3 µM | –
6 | C=CCc1ccc(-c2cc(Nc3ccccc3)c3cccc(C(=O)N[C@@H](CCCNC(=N)N)C(=O)N[C@@H](CC(N)=O)C(=O)N[C@@H](CC(N)=O)C(=O)N[C@@H](CC=C)C(N)=O)c3n2)cc1 (X2-RNN[AllylGly]-NH2) | 14.2 µM | – | –
7 | CC(C)[C@H](NC(=O)[C@H](CO)NC(=O)CCCN)C(=O)NCc1ccc(Nc2ccnc3c(C(=O)N[C@@H](CCCNC(=N)N)C(N)=O)cccc23)cc1 | 13.2 µM | 3.3 µM | –
8 | C=CCc1ccc(-c2cc(Nc3ccccc3)c3cccc(C(=O)N[C@@H](CCCNC(=N)N)C(=O)N[C@@H](CC(C)C)C(=O)N[C@@H](CC(C)C)C(=O)N[C@@H](CC=C)C(N)=O)c3n2)cc1 | > 30 µM | – | –
9 | N=C(N)NCCC[C@@H]1NC(=O)c2cccc3c(Nc4ccccc4)cc(nc23)-c2ccc(cc2)C/C=C/C[C@@H](C(N)=O)NC(=O)[C@@H](CC(N)=O)NC(=O)[C@@H](CC(N)=O)NC1=O | 13.4 µM | – | –
10 | NC[C@@H]1O[C@H](O[C@H]2[C@@H](O)[C@H](O[C@H]3[C@@H](O)[C@H](N)C[C@H](N)[C@H]3O[C@H]3O[C@H](CN)[C@@H](O)[C@H](O)[C@H]3N)O[C@@H]2CO)[C@H](N)[C@@H](O)[C@@H]1O | > 60 µM | – | –

More lines, now with the values ahead:

Row | Kd [1] | Binding affinity (RNA A (synthetic)) | Activity [1] | Compound
11 | > 30 µM | – | – | CC(C)C[C@@H]1NC(=O)[C@H](CC(C)C)NC(=O)[C@H](CCCNC(=N)N)NC(=O)c2cccc3c(Nc4ccccc4)cc(nc23)-c2ccc(cc2)C/C=C/C[C@@H](C(N)=O)NC1=O
12 | 3.9 µM | – | – | N=C(N)NCCC[C@@H]1NC(=O)c2cccc3c(Nc4ccccc4)cc(nc23)-c2ccc(cc2)C/C=C/C[C@@H](C(N)=O)NC(=O)CNC1=O
13 | 1.4 µM | – | – | N=C(N)NCCC[C@@H]1NC(=O)c2cccc3c(Nc4ccccc4)cc(nc23)-c2ccc(cc2)C/C=C/C[C@@H](C(N)=O)NC(=O)[C@H](CC(N)=O)NC(=O)[C@H](CC(N)=O)NC1=O
14 | > 30 µM | – | – | C=CCc1ccc(-c2cc(Nc3ccccc3)c3cccc(C(=O)N[C@@H](CCCNC(=N)N)C(=O)N[C@H](CC(C)C)C(=O)N[C@H](CC(C)C)C(=O)N[C@@H](CC=C)C(N)=O)c3n2)cc1
15 | 4.4 µM | 8.6 µM | – | NCCCC[C@H]1NC(=O)[C@@H](Cc2ccccc2)NC(=O)[C@H](CN)NC(=O)c2cccc3c(Nc4ccc(CN)cc4)cc(nc23)-c2ccc(cc2)C/C=C/C[C@@H](C(N)=O)NC1=O
16 | 0.22 µM | 0.05 µM | – | NCCCC[C@@H]1NC(=O)[C@H](CN)NC(=O)c2cccc3c(Nc4ccc(CN)cc4)cc(nc23)-c2ccc(cc2)C/C=C/C[C@@H](C(N)=O)NC(=O)CNC1=O
17 | 0.35 µM | – | – | N=C(N)NCCC[C@@H]1NC(=O)c2cccc3c(Nc4ccccc4)cc(nc23)-c2ccc(cc2)C/C=C/C[C@@H](C(N)=O)NC(=O)CNC(=O)[C@H](CCCCN)NC1=O
18 | 0.6 µM | 0.27 µM | 96% | NCCCC[C@H]1NC(=O)CNC(=O)[C@H](CN)NC(=O)c2cccc3c(Nc4ccc(CN)cc4)cc(nc23)-c2ccc(cc2)C/C=C/C[C@@H](C(N)=O)NC1=O
19 | 18.9 µM | – | – | CC(C)C[C@@H]1NC(=O)[C@H](CC(N)=O)NC(=O)[C@H](CCCNC(=N)N)NC(=O)c2cccc3c(Nc4ccccc4)cc(nc23)-c2ccc(cc2)C/C=C/C[C@@H](C(N)=O)NC1=O
20 | 10.1 µM | – | – | CC(C)C[C@H]1NC(=O)[C@H](CCCNC(=N)N)NC(=O)c2cccc3c(Nc4ccccc4)cc(nc23)-c2ccc(cc2)C/C=C/C[C@@H](C(N)=O)NC(=O)[C@@H](CC(C)C)NC1=O
